SENP7 inh – inhibitors of human SENP7 protease; Q9BQF6; recombinant SENP7, Z-RLRGG-aminoluciferin luminescence, 40 min; inhibition, % at 5 µM; hit rate 1.5% among 330,000; AID 434973;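 active = inhibition above about 50% at the single test dose, limit read from the data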
SENP6 block – blocks the human protease SENP6; Recombinant SENP6 catalytic domain, aminoluciferin luminescence; Q9GZR1; inhibition, % at 10 µM; hit rate 1.8% among 330,000;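 active = inhibition above about 50% at the single tested dose, limit read from the data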
Target sequence (Q9GZR1 628-1112 limits assumed): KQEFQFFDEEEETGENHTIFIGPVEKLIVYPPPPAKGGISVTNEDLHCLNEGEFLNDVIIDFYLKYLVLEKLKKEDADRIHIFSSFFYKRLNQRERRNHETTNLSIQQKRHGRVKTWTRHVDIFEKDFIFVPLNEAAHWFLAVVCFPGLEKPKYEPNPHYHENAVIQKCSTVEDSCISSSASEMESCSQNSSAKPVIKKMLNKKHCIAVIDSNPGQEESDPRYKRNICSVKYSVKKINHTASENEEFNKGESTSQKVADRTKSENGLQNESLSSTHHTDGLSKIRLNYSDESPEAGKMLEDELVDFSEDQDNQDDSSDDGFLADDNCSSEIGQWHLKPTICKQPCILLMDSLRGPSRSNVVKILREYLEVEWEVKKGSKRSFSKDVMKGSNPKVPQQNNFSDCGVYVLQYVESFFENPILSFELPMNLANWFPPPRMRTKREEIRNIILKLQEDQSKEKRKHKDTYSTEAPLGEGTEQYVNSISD
Apaf-1 inh – inhibitors of human Apaf-1 apoptosome; hit rate 0.71% among 330,000; reconstituted apoptosome caspase-3 activity, DEVD-Rh110 fluorescence; inhibition, % at 20 µM; O14727; AID 489030; active = inhibition of at least 40% at 20 µM
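Material: reconstituted apoptosome with Apaf-1, cytochrome c, caspase-9, procaspase-3, dATP. Technique: Rh110 fluorescence intensity. Buffer or medium: pH 7.5 Hepes buffer with CHAPS, BSA, DTT. Times: 30 min plus 50 min, RT.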
SENP8 block-1 – blocks human SENP8 cleavage of Nedd8 substrate. hit rate 0.64% among 360,000. recombinant SENP8, Nedd8 substrate fluorescence. inhibition, % at 20 µM. Q96LD8; in the data active = inhibition mostly above about 40%, no sharp cut-off; inactive = mostly below about 27%
UBC13 polyUb – human UBC13 polyubiquitination inhibition; UBC13 polyubiquitin chain formation, TR-FRET; inhibition, % at 20 µM; hit rate 0.47% among 330,000; in the data active = inhibition above about 45%, passing the limit was not always enough
Target sequence (P61088 whole entry, looked up): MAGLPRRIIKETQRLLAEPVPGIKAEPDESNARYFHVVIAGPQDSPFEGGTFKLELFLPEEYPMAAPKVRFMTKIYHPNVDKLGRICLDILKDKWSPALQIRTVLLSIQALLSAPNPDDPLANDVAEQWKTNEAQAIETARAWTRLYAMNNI
SENP8 block-2 – SENP8 protease inhibition; Q96LD8; purified SENP8, Z-RLRGG-aminoluciferin cleavage, luminescence; inhibition, % at 10 µM; hit rate 1.2% among 330,000; AID 2540; in the data active = inhibition above about 50%
SENP8 confirm – confirmation of human SENP8 protease inhibitors; shares compounds with SENP7 inh; Recombinant SENP8, Z-RLRGG-aminoluciferin luminescence, 60 min; inhibition, % at 12.5 µM; hit rate 40% among 6,200; AID 488912;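 active = mean inhibition across replicates above about 50%, limit read from the data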
SENP6 confirm – confirmation of human SENP6 protease inhibitors; inhibition, % at 12.5 µM; shares compounds with SENP7 inh; hit rate 58% among 6,200; recombinant SENP6, Z-RLRGG-aminoluciferin luminescence
SENP7 confirm – human SENP7 inhibition, confirmed | shares compounds with SENP7 inh | recombinant SENP7, Z-RLRGG-aminoluciferin luminescence, 40 min | inhibition, % at 12.5 µM | hit rate 69% among 6,200
Casp3 SENP sel – inhibits human caspase-3 in SENP selectivity test. shares compounds with SENP7 inh. purified caspase-3, Z-DEVD-aminoluciferin luminescence, 60 min. inhibition, % at 12.5 µM. hit rate 60% among 6,200;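 active = mean inhibition above about 50%, limit read from the data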
Luc interf – luminescence interference (SENP counter-screen); Pre-incubated SENP8/Z-RLRGG-aminoluciferin, luciferase luminescence interference; inhibition, % at 12.5 µM; hit rate 39% among 6,200; shares compounds with SENP7 inh;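 active = mean inhibition above about 50% when retested at one dose, limit read from the data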
Each line names hits and unclear results; the compound was inactive in the other large screens (follow-up assays come after a bar, where shown). Most compounds without a hit are left out; they make up all but 3.1% or so of the library.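 The calls were made as follows, unless noted: active = mean inhibition above about 50% in the one-dose retest (limit read from the data); inactive = the rest.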

CCc1sc(C(=O)Nc2nccs2)cc1C	SENP7 inh 79.9, SENP6 block 80.0, SENP8 block-2 67.5 | SENP8 confirm 83.2 | SENP6 confirm 81.2 | SENP7 confirm 95.9 | Casp3 SENP sel 79.3 | Luc interf inactive
Cc1c(C(=O)Nc2ccc(N3CCOCC3)cc2)oc2ccccc12	SENP7 inh 67, SENP6 block 70 | SENP8 confirm inactive | SENP6 confirm 59 | SENP7 confirm 62 | Casp3 SENP sel 54 | Luc interf inactive
Cc1ccc(SCC(=O)NCCN2C(=O)CSC2=O)cc1C	none
CCOc1ccccc1NC(=O)c1nc[nH]c1C(=O)Nc1ccccc1OCC	none
O=C(O/N=C1\CCCc2ccccc21)c1ccc(F)cc1	SENP7 inh 95, SENP6 block 78, SENP8 block-2 72 | SENP8 confirm inactive | SENP6 confirm 55 | SENP7 confirm inactive | Casp3 SENP sel inactive | Luc interf inactive
O=C(Nc1ccc(Br)cn1)c1ccc(Br)s1	SENP6 block 50 | SENP8 confirm inactive | SENP6 confirm inactive | SENP7 confirm 77 | Casp3 SENP sel inactive | Luc interf inactive
COc1ccc(NC(=S)NNC(=O)c2cccs2)cc1	none
Nc1ccccc1C(=O)/C=C/c1ccc2c(c1)OCO2	SENP7 inh 94.1, SENP6 block 84.2, SENP8 block-2 66.2 | SENP8 confirm 90.3 | SENP6 confirm 81.4 | SENP7 confirm 93.1 | Casp3 SENP sel 55.2 | Luc interf 72.9
O=C(Nc1ccc(N2CCCC2=O)cc1)c1cccc(F)c1	SENP7 inh 89, SENP6 block 81, SENP8 block-2 72 | SENP8 confirm inactive | SENP6 confirm inactive | SENP7 confirm 62 | Casp3 SENP sel 70 | Luc interf inactive
CCOC(=O)Cc1nnc(-c2ccccc2)o1	none
O=C(Nc1nc2c(s1)CCCC2)c1ccc(Br)s1	SENP7 inh 53, SENP6 block 60 | SENP8 confirm inactive | SENP6 confirm inactive | SENP7 confirm 86 | Casp3 SENP sel inactive | Luc interf inactive
COCCNC(=O)C1(C)CCN(C(=O)c2oc3ccccc3c2C)C1 (stereo not drawn)	none (no result: SENP7 inh, SENP6 block, Apaf-1 inh, UBC13 polyUb, SENP8 block-2)
COc1ccc([N+](=O)[O-])cc1NC(=S)Nc1ccccc1	none
CC(=Nc1ccc(C)c(C)c1)C1=C(O)CSC1=O	SENP6 block 54 | SENP8 confirm 58 | SENP6 confirm 56 | SENP7 confirm 82 | Casp3 SENP sel 74 | Luc interf 64
COc1ccc(NC(=O)c2ccc(-c3ccc(C)c4ccccc34)o2)cc1	none
O=C(O)c1ccc(-c2nc3ccccc3s2)o1	SENP7 inh 78.2, SENP6 block 90.9, SENP8 block-2 76.9 | SENP8 confirm 87.0 | SENP6 confirm 83.8 | SENP7 confirm 92.5 | Casp3 SENP sel 61.3 | Luc interf 82.1
CC1CN(C2=Nc3cccc4cccc2c34)CC(C)O1 (stereo not drawn)	none
CCCc1nc2ccc(C(=O)OC)cn2c1Cc1ccc(C)cc1	none (no result: SENP7 inh, SENP6 block, Apaf-1 inh, UBC13 polyUb, SENP8 block-2)
O=C(NC(c1ccccc1)c1ccc2ccccc2n1)C1CCN(Cc2ccc(Cl)c(Cl)c2)CC1 (stereo not drawn)	none (no result: SENP7 inh, SENP6 block, Apaf-1 inh, UBC13 polyUb, SENP8 block-2)
CC1=C(C(=O)N2CCOCC2)CC(CC(=O)NCCc2ccccn2)C(=O)N1CCCN1CCCC1=O (stereo not drawn)	none (no result: SENP7 inh, SENP6 block, Apaf-1 inh, UBC13 polyUb, SENP8 block-2)
COc1ccc(/C=C/c2ccc3cccc(O)c3n2)cc1Br	SENP7 inh 63 | SENP8 confirm inactive | SENP6 confirm inactive | SENP7 confirm inactive | Casp3 SENP sel inactive | Luc interf inactive
CC(/C=C1\SC(=S)N(CC(=O)O)C1=O)=C\c1ccccc1	none
O=C(COc1ccccc1)Nc1nccs1	SENP6 block 75.4, SENP8 block-2 61.3 | SENP8 confirm inactive | SENP6 confirm 61.4 | SENP7 confirm 89.9 | Casp3 SENP sel 90.2 | Luc interf 73.6
COCCNC(=O)C1(C)CCCN(C(=O)c2c(F)ccc(C)c2F)C1 (stereo not drawn)	none (no result: SENP7 inh, SENP6 block, Apaf-1 inh, UBC13 polyUb, SENP8 block-2)
Cc1cc(=O)[nH]c(SCCOc2ccc(OC(C)C)cc2)n1	SENP7 inh 89, SENP6 block 94, SENP8 block-2 91 | SENP8 confirm 91 | SENP6 confirm 95 | SENP7 confirm 100 | Casp3 SENP sel 95 | Luc interf 58
O=C(NC1=NCCS1)c1csc2ccccc12	SENP7 inh 73, SENP6 block 81, SENP8 block-2 60 | SENP8 confirm inactive | SENP6 confirm 68 | SENP7 confirm 89 | Casp3 SENP sel 78 | Luc interf 74
CCOc1ccc(/C=C2\SC(=S)N(CCC(=O)O)C2=O)cc1	SENP7 inh 59.9, SENP6 block 98.6, SENP8 block-2 96.7 | SENP8 confirm 97.4 | SENP6 confirm 99.8 | SENP7 confirm 102.7 | Casp3 SENP sel inactive | Luc interf 92.4
CC1CCN(C(=O)c2cc3ccccc3c(=O)o2)CC1	none
Nc1[nH]c(C(=O)c2ccccc2)c(-c2ccc(F)cc2)c1C(=O)NCc1ccccc1	none (no result: SENP7 inh, SENP6 block, Apaf-1 inh, UBC13 polyUb, SENP8 block-2)
CCc1nc2c(OCc3cc(Cl)cc(Cl)c3)cccn2c1N(C)C(=O)Nc1ccccc1OC	none (no result: SENP7 inh, SENP6 block, Apaf-1 inh, UBC13 polyUb, SENP8 block-2)
COc1cccc(NC(=O)Nc2ccccc2Br)c1	SENP7 inh 82, SENP6 block 90, SENP8 block-2 66 | SENP8 confirm 77 | SENP6 confirm 78 | SENP7 confirm 94 | Casp3 SENP sel 70 | Luc interf inactive
Cc1cccc(S(=O)(=O)NC(=O)C2(C)CCN2C(=O)c2ccccc2)c1 (stereo not drawn)	none (no result: SENP7 inh, SENP6 block, Apaf-1 inh, UBC13 polyUb, SENP8 block-2)
COc1c(Cl)cc(C(=O)Nc2ccccc2C(=O)O)cc1Cl	SENP6 block 76, SENP8 block-2 69 | SENP8 confirm 81 | SENP6 confirm 79 | SENP7 confirm 86 | Casp3 SENP sel inactive | Luc interf 84
CCOC(=O)c1sc(NC(=O)c2ccc(CC)s2)nc1C	SENP7 inh 67 | SENP8 confirm inactive | SENP6 confirm inactive | SENP7 confirm inactive | Casp3 SENP sel inactive | Luc interf inactive
CCOC(=O)C1C(C(=O)OCC)C2C(=O)C3C(C(=O)OCC)C(C(=O)OCC)C3C(=O)C12 (stereo not drawn)	none (no result: SENP7 inh, SENP6 block, Apaf-1 inh, UBC13 polyUb, SENP8 block-2)
COc1cc(C(O)c2nc(-c3cccc(C(F)(F)F)c3)cs2)ccc1F (stereo not drawn)	none (no result: SENP7 inh, SENP6 block, Apaf-1 inh, UBC13 polyUb, SENP8 block-2)
Cc1ccc(O)c(N=Cc2sc3ccccc3c2Cl)c1	none
O=C(O/N=C1/CCSc2ccccc21)c1ccccc1	SENP7 inh 74, SENP6 block 89, SENP8 block-2 79 | SENP8 confirm 90 | SENP6 confirm 89 | SENP7 confirm 98 | Casp3 SENP sel 79 | Luc interf 75
CS(=O)(=O)Oc1ccc(Br)c2cccnc12	none

Screening data from PubChem BioAssay.
